In ChEMBL document CHEMBL4014350, “Alkoxyurea-Based Histone Deacetylase Inhibitors Increase Cisplatin Potency in Chemoresistant Cancer Cell Lines” (J Med Chem, 2017):

Tests used:
[1] = Inhibition of HDAC in human A2780CisR cells using Boc-Lys(epsilon-Ac)-AMC as substrate preincubated for 18 hrs followed by substrate addition measured after 3 hrs by fluorescence assay; assay type: cell-based
[2] = system: A2780; test: Antiproliferative activity against human A2780 cells measured after 72 hrs by MTT assay; assay type: functional, cell-based; details: A2780, 72 h
[3] = system: CAL-27; test: Potentiation of 0.316 uM cisplatin-induced cytotoxicity against human CAL27 cells assessed as decrease in cell viability by measuring combination index at 800 uM preincubated for 48 hrs followed by cisplatin treatment measured after 72 hrs by MTT assay; assay type: functional; details: in the assay text read “at 800 nM” for “at 800 uM”
Outline: (§1)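 Cal27 and cisplatin-resistant Cal27CisR cells were preincubated with the HDAC inhibitor for 48 h, then given cisplatin in combination. Viability was read by MTT after 72 h. The combination index was computed by the Chou–Talalay method: CI > 1 is antagonism, CI = 1 is additive, and CI < 0.9 is synergism. Points with fraction affected below 0.20 were flagged.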

[4] = molecular target: T1, Histone deacetylase 1/6 (Homo sapiens) (UniProt Q13547+Q9UBN7); test: Inhibition of HDAC1/HDAC6 in human Cal27CisR cells assessed as potentiation of 20 uM cisplatin-induced cytotoxicity by measuring combination index at 800 nM preincubated for 48 hrs followed by cisplatin treatment measured after 72 hrs by MTT assay
[5] = molecular target: T1, Histone deacetylase 1/6 (Homo sapiens); test: Inhibition of HDAC1/HDAC6 in human Cal27CisR cells assessed as potentiation of 3.16 uM cisplatin-induced cytotoxicity by measuring combination index at 600 nM preincubated for 48 hrs followed by cisplatin treatment measured after 72 hrs by MTT assay
[6] = system: CAL-27; test: Potentiation of 0.316 uM cisplatin-induced cytotoxicity against human CAL27 cells assessed as decrease in cell viability by measuring combination index at 600 uM preincubated for 48 hrs followed by cisplatin treatment measured after 72 hrs by MTT assay; assay type: functional; details: in the assay text read “at 600 nM” for “at 600 uM”; outline: as §1
[7] = molecular target: T1, Histone deacetylase 1/6 (Homo sapiens); test: Inhibition of HDAC1/HDAC6 in human Cal27CisR cells assessed as potentiation of 10 uM cisplatin-induced cytotoxicity by measuring combination index at 600 nM preincubated for 48 hrs followed by cisplatin treatment measured after 72 hrs by MTT assay
[8] = Inhibition of HDAC in human A2780 cells using Boc-Lys(epsilon-Ac)-AMC as substrate preincubated for 18 hrs followed by substrate addition measured after 3 hrs by fluorescence assay; assay type: cell-based
[9] = molecular target: T1, Histone deacetylase 1/6 (Homo sapiens); test: Inhibition of HDAC1/HDAC6 in human Cal27CisR cells assessed as potentiation of 3.16 uM cisplatin-induced cytotoxicity by measuring combination index at 800 nM preincubated for 48 hrs followed by cisplatin treatment measured after 72 hrs by MTT assay
[10] = system: CAL-27; test: Potentiation of 5 uM cisplatin-induced cytotoxicity against human CAL27 cells assessed as decrease in cell viability by measuring combination index at 800 uM preincubated for 48 hrs followed by cisplatin treatment measured after 72 hrs by MTT assay; assay type: functional; details: in the assay text read “at 800 nM” for “at 800 uM”
Outline: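 HDAC inhibitor was added 48 h before cisplatin, then cells were exposed to cisplatin for 72 h and viability was read by MTT assay. Combination index was computed by the Chou–Talalay method: CI > 1 is antagonism, CI = 1 additive, CI < 0.9 synergism. Points with fraction affected below 0.20 were flagged.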

[11] = system: CAL-27; test: Potentiation of 0.5 uM cisplatin-induced cytotoxicity against human CAL27 cells assessed as decrease in cell viability measuring combination index at 600 uM preincubated for 48 hrs followed by cisplatin treatment measured after 72 hrs by MTT assay; assay type: functional; details: in the assay text read “at 600 nM” for “at 600 uM”; outline: as §1
[12] = molecular target: T2, Protein deacetylase HDAC6 (Homo sapiens, UniProt Q9UBN7); test: Inhibition of full length human recombinant N-terminal GST-tagged HDAC6 expressed in baculovirus infected sf9 cells Z-(Ac)Lys-AMC as substrate measured after 90 mins by fluorescence assay
T2 sequence (Q9UBN7 whole entry): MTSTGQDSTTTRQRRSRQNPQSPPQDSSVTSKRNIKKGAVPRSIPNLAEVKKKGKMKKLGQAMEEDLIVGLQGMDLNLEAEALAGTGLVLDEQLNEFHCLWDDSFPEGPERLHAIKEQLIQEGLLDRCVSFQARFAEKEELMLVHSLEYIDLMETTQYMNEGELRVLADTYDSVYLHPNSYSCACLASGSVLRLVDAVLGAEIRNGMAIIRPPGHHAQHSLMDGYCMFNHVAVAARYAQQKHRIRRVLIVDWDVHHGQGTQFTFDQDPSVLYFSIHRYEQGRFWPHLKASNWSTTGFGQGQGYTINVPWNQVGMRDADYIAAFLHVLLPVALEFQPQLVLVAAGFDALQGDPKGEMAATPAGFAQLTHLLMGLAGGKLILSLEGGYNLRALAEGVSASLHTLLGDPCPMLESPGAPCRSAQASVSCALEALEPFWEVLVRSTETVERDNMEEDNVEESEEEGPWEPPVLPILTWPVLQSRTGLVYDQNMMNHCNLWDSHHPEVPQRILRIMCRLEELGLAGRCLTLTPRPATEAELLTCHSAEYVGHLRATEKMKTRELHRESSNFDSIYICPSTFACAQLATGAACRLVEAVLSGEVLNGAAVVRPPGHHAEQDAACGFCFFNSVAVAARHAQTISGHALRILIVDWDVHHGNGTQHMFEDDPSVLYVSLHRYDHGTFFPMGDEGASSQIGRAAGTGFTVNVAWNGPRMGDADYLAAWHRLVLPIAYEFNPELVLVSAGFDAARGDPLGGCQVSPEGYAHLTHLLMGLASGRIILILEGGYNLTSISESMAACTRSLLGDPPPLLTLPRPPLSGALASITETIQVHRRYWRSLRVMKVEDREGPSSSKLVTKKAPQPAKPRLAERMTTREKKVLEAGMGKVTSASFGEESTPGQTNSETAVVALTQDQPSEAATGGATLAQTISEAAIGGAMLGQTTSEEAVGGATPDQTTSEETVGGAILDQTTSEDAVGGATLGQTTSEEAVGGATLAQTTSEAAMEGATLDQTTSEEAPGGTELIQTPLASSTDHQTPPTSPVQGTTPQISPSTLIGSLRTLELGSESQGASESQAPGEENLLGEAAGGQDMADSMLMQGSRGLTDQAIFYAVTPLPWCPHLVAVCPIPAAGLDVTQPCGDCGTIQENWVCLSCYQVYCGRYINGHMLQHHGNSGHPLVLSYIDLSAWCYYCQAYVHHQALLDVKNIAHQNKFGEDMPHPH

[13] = Inhibition of HDAC in human CAL27 cells using Boc-Lys(epsilon-Ac)-AMC as substrate preincubated for 18 hrs followed by substrate addition measured after 3 hrs by fluorescence assay; assay type: cell-based; details: CAL-27

T1 sequence (Q13547 whole entry, looked up, one chain of several): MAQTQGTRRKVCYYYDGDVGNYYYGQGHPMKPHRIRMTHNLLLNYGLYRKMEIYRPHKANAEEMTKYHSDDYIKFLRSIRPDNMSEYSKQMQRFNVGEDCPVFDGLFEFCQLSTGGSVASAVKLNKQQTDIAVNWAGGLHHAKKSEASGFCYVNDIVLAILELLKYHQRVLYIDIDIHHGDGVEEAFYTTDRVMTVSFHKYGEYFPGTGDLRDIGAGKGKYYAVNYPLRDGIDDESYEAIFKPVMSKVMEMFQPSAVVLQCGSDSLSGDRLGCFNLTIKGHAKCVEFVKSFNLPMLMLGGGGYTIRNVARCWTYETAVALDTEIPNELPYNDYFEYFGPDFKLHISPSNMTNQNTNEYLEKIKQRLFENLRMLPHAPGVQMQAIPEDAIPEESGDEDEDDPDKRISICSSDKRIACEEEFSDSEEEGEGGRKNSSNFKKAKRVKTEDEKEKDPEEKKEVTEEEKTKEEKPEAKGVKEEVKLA

IC50 [1] [nM] | IC50 [2] [nM] | IC50 [8] [nM] | IC50 [12] [nM] | IC50 [13] [nM] | SMILES | CI [3] | CI [4] | CI [5] | CI [6] | CI [7] | CI [9] | CI [10] | CI [11]
500 | 1200 | 1000 | 6.1 | 900 | COc1cc(NC(=O)NOCCCCCC(=O)NO)c2ncccc2c1 | <0.2 | 0.37 | < 0.2 | 0.79 | 0.36 | 0.51 | 0.36 | 0.77
400 | 1100 | 900 | 24.8 | 600 | COc1cc(NC(=O)NOCCCCCC(=O)NO)c2nccc(C)c2c1 | 0.56 | 0.28 | 0.51 | 0.93 | 0.2 | 0.26 | 0.38 | 0.58
500 | 800 | 1700 | 2.8 | 500 | COc1cc(NC(=O)NOCCCCCC(=O)NO)c2nc(OC)cc(C)c2c1 | 0.84 | 0.21 | 0.24 | 0.71 | 0.17 | 0.29 | 0.69 | 0.66
